Source: PubChem (several laboratories)
Bcl-B Bim block – human Bim-Bcl-B interaction inhibition; Q9HD36; bead-based flow cytometry, Bim peptide-Bcl-B binding; inhibition, % at 10 µM; 190,000 compounds, 0.073% hits; AID 951;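 also: 0% = tracer peptide without compound and 100% = reference inhibitor peptide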
Target sequence (Q9HD36 whole entry, looked up): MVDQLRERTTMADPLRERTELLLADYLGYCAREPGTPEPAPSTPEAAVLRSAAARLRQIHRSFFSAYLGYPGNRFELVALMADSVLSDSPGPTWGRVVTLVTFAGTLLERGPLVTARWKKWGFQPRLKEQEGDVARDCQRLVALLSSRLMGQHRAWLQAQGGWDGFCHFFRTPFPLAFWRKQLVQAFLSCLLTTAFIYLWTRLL
Bfl-1 Bim block – disrupts Bim binding to human Bfl-1; 190,000 compounds, 0.12% hits; Bead-based flow cytometry, Bim-Bfl-1 binding inhibition; inhibition, % at 10 µM;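 also: 0% = wells without compound plus tracer and 100% = blocker peptide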
Bim-Bcl-W – human Bim-Bcl-W interaction inhibition | AID 952 | inhibition, % at 10 µM | 190,000 compounds, 0.02% hits | Q92843 | bead-based flow cytometry, Bim peptide-Bcl-W binding;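 also: 0% = bound tracer without compound and 100% = peptide blocker; higher means less fluorescent Bim peptide bound to Bcl-W beads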
Target sequence (Q92843 whole entry, looked up): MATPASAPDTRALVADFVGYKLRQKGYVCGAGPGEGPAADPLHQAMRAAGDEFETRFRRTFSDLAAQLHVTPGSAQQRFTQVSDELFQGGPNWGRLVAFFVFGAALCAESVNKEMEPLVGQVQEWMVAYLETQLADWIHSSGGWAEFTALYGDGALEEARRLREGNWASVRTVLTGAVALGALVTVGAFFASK
Bim-Bcl-XL – disrupts Bim peptide binding to human Bcl-XL; Q07817; inhibition, % at 10 µM; AID 1007; bead flow cytometry, fluorescence; 190,000 compounds, 0.04% hits
Bim-Bcl-2 – disrupts Bim peptide binding to human Bcl-2. Bead-based flow cytometry, Bim peptide-Bcl-2 binding. AID 950. P10415. inhibition, % at 10 µM. 190,000 compounds, 0.06% hits; in the data active = inhibition above about 40%;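 also: 0% = no compound wells with probe peptide and 100% = reference peptide inhibitor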
Biofilm kill mix – mixture kills Candida albicans biofilm cells; C. albicans biofilm persisters + clotrimazole, fluorescence viability; primary screen in compound mixtures of four per well; inhibition, % at 7.6 µM; 120,000 compounds, 0.02% hits; AID 1242;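 active = inhibition above 30.3% in the primary screen of four-compound pools, then above 30% when the compound was retested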;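 also: compounds exposed to preformed 24 h biofilms for 48 h; 0% = untreated biofilm control and 100% = clotrimazole plus chlorhexidine kill blank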
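Test system: C. albicans biofilms. Buffer or medium: RPMI/MOPS medium, pH 7.0. Timing: 48 h compound exposure at 37 °C. Technique: Alamar Blue fluorescence. Evaluation: percent inhibition of biofilm viability.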
Starred values were filed as active, the others as inactive; / = no result given. This is a sample that favours compounds with a hit; in the whole collection about 0.17% have one here. Rule as the data show it, unless noted: active = inhibition above about 40%.

SMILES	Bcl-B Bim block	Bfl-1 Bim block	Bim-Bcl-W	Bim-Bcl-XL	Bim-Bcl-2	Biofilm kill mix
CC(C)=C1C(=O)NN(c2ccc(C)c(Cl)c2)C1=O	56*	43*	48*	50*	36	17
CC1(C)CC(=NNC(=O)c2n[nH]c3c2CCC3)CC(C)(C)N1	-2	-6	0	-1	-2	14
O=C1S/C(=C/c2ccc(N3CCOCC3)o2)C(=O)N1Cc1ccc(F)cc1	-11	27	7	5	-2	/
Cc1ccc(-c2cc(-c3ccccc3)c(C#N)c(N)n2)o1	2	42*	6	0	4	/
Cc1ccc(C(=O)Nc2ncnc3sc4c(c23)CCCCC4)cc1	-1	-3	-1	7	-2	/
Cc1ccc2nc(SCC(=O)NNC(=O)c3ccccc3)[nH]c2c1	-9	-17	-4	-5	-7	16
C(=N\Nc1nc2ccccc2[nH]1)/c1ccncc1	4	-2	0	0	1	18
Cc1ccc(Nc2nc(N)nc(CN3CCN(Cc4ccc5c(c4)OCO5)CC3)n2)cc1C	-5	-10	-3	-6	-3	33*
C=CCn1c(C)cc(-c2csc(N)n2)c1C	33	11	14	7	13	/
CC(C)CC(=O)OCc1cn(-c2ccccc2)nn1	80*	58*	1	10	83*	/
CCc1cccc(CC)c1NC(=S)N1CCn2cccc2C1c1cccnc1 (stereo unspecified)	49*	25	20	27	21	17
CCC(=O)OCCNc1cc(Sc2nc3ccccc3s2)c2nonc2c1[N+](=O)[O-]	6	54*	9	3	2	/
COCCN=c1scc(-c2cccs2)n1/N=C/c1ccc(O)c(O)c1O	0	40*	21	6	21	15
CCCCCCc1cc2cc(C(=O)Nc3ccccc3)c(=O)oc2cc1O	50*	36	14	15	45*	15
O=C(O)c1cccc(NC2=C(Cl)C(=O)c3ccccc3C2=O)c1	-48	60*	18	-5	11	21
CCOc1cc(NC(=S)NC)c(OCC)cc1NC(=O)c1ccc(OC)cc1	41*	45*	49*	27	53*	21
Cc1ccc(C)n1-c1ccc(N2CCOCC2)c([N+](=O)[O-])c1	/	/	/	/	/	2
Clc1ccc2c(N/N=C/c3ccccc3Br)ccnc2c1	33	43*	16	-4	28	17
CCOC(=O)Cc1cc(=O)[nH]c(Nc2nc3ccccc3o2)n1	-3	-6	-1	-1	-3	/
N#Cc1cc(-c2ccccc2)nn1-c1ccccc1	-9	57*	24	3	9	/
CC1(C)SC(=S)N(/N=C/c2ccccc2O)C1N(O)C(=O)Nc1ccccc1 (stereo unspecified)	/	/	/	/	/	21
O=S1(=O)N=C(N(CCO)/N=C/c2ccccc2)c2ccccc21	14	1	11	21	4	15
Cc1ccc(C)c(Oc2ncnc(N)c2[N+](=O)[O-])c1	24	43*	29	46*	31	-6
CC1C=CCC2C(=O)N(c3ccc(OC(=O)c4cccs4)cc3)C(=O)C12 (stereo unspecified)	70*	55*	-6	3	79*	-18
O=P(c1ccccc1)(c1ccccc1)c1nc(-c2ccccc2)oc1NCc1ccccc1	2	2	-5	-3	1	4
SMILES	Bcl-B Bim block	Bfl-1 Bim block	Bim-Bcl-W	Bim-Bcl-XL	Bim-Bcl-2	Biofilm kill mix
COc1ccccc1-n1c(-c2ccc(NS(C)(=O)=O)cc2)n[nH]c1=S	-18	-15	-2	-4	-17	/
Cc1[nH]nc(SCC(=O)NCc2ccc(F)cc2)c1[N+](=O)[O-]	24	36	30	42*	30	2
O=[N+]([O-])c1ccc(N=Cc2ccc(Br)c([N+](=O)[O-])c2)cc1	-4	-3	-6	-6	0	-8
Cc1cc(-c2ccc(NC(=O)[C@@H]3CCCC[C@@H]3C(=O)O)c(C)c2)ccc1NC(=O)[C@@H]1CCCC[C@@H]1C(=O)O	9	3	3	7	4	2
O=C(Nc1ccccc1)Nc1ccc2ncoc2c1	52*	13	14	59*	41*	13
Cc1cc(N(CCO)CCO)ccc1C(c1ccc(N(CCO)CCO)cc1C)c1ccccc1Cl	0	9	6	-5	-4	18
CCC(=O)OCCNc1cc(Sc2nc3ccccc3[nH]2)c2nonc2c1[N+](=O)[O-]	-5	35	8	0	4	16
CN(C)/C=C/C(=O)c1ccc(C(F)(F)F)cc1F	89*	22	23	94*	74*	12
O=C(c1ccccc1NS(=O)(=O)c1ccc(F)cc1)N1CCCC1	-9	-16	-1	-13	-14	/
